Reference: ChEMBL document CHEMBL1687753, “Mitochondrial DNA depletion and respiratory chain activity in primary human subcutaneous adipocytes treated with nucleoside analogue reverse transcriptase inhibitors” (Antimicrob Agents Chemother, 2010)
Activity calls are given as the source filed them. The rule behind the calls is not given here.

What was measured:
[1] = Toxicity in human subcutaneous preadipocytes assessed as decrease of cell viability measured every 5 days at 0.1 uM after 30 days using […]; assay type: cell-based; conditions: 720 h
Procedure, shortened: (§1)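 Trypan blue exclusion counted by microscopy at each medium change every fifth day during 30 days of drug exposure in differentiating pooled preadipocytes. Final viability was calculated by excluding the cumulative percentage of dead cells. Five independent experiments.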

Homo sapiens [2] = assay: Inhibition of electron transport protein complex 5 in human subcutaneous preadipocytes at 0.1 uM after 30 to 60 days by photometric analysis; assay type: cell-based
Procedure, shortened: (§2)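 Pooled primary human abdominal subcutaneous preadipocytes induced to differentiate with drug (DMSO vehicle, ≤0.1%) added at day 0 and kept to day 30 or 60. Cells sonicated twice for 10 s; substrates added to lysates and conversion by complexes I+III, II+III, IV, V and citrate synthase read photometrically at 37°C. Three independent experiments.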

[3] = Toxicity in human subcutaneous preadipocytes assessed as decrease of PPARgamma expression at 3 uM after 18 days by RT-PCR analysis; assay type: cell-based; conditions: 432 h
Procedure, shortened: (§3)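 Differentiating preadipocytes were harvested at day 18. RNA from three plates was pooled and reverse transcribed, and qRT-PCR was run with 42 cycles of 94/55/72°C. Values were normalized to transferrin receptor or beta-actin by standard curve. Triplicates from three independent experiments.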

Homo sapiens [4] = assay: Inhibition of electron transport protein complex 1/3 in human subcutaneous preadipocytes at 0.1 uM after 30 to 60 days by photometric analysis; assay type: cell-based; procedure, shortened: as §2
Homo sapiens [5] = assay: Inhibition of citrate synthase in human subcutaneous preadipocytes at 0.1 uM after 30 to 60 days by photometric analysis; assay type: cell-based; procedure, shortened: as §2
[6] = Toxicity in fully differentiated human subcutaneous preadipocytes assessed as cell death at 0.1 uM after 30 days using […]; conditions: 720 h; procedure, shortened: as §1
[7] = Toxicity in human subcutaneous preadipocytes assessed as effect on mitochondrial membrane potential at 0.1 uM after 30 days using JC-1 red/green fluorescence dye by flow cytometry analysis; assay type: cell-based; conditions: 720 h
Procedure, shortened: (§4)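 Pooled primary human subcutaneous preadipocytes (passage ≤4) were differentiated with drug or DMSO vehicle from day 0 and cultured 30 days. Staining with the JC-1 kit was followed by flow cytometry, and the JC-1 red/green fluorescence intensity ratio was used as the membrane potential read-out. CCCP served as the depolarization control. Three independent experiments, means ± SEM.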

[8] = Toxicity in human subcutaneous preadipocytes assessed as triacylglyceride droplets at 0.1 uM after 30 days using oil red O fluorescence staining by conventional fluorescence microscopy; assay type: cell-based; conditions: 720 h
Procedure, shortened: (§5)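 Preadipocytes were differentiated with a hormone cocktail (IBMX for the first 7 days, dexamethasone, insulin, indomethacin; high-glucose DMEM for days 0–18), with drug or vehicle present from day 0 to day 30. Cells were fixed in 10% formalin, stained with 0.21% oil red O in 60% isopropanol, and imaged by fluorescence microscopy. Quantification was by isopropanol extraction at 495 nm, optionally adjusted for viable cells.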

[9] = Toxicity in human subcutaneous preadipocytes assessed as decrease of mitochondrial DNA abundance at 0.1 uM after 30 days by RT-PCR analysis; assay type: cell-based; conditions: 720 h
Procedure, shortened: (§6)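 mtDNA content of differentiated preadipocytes at day 30 or 60 of drug exposure was measured by real-time quantitative PCR with human-specific primers. Absolute copy numbers came from serial dilutions of plasmid standards. Three independent experiments.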

Homo sapiens [10] = assay: Inhibition of electron transport protein complex 4 in human subcutaneous preadipocytes at 0.1 uM after 30 to 60 days by photometric analysis; assay type: cell-based; procedure, shortened: as §2
[11] = Toxicity in human subcutaneous preadipocytes assessed as effect on mitochondrial mass at 0.1 uM after 30 days using […] by flow cytometry analysis; assay type: cell-based; conditions: 720 h
[12] = Toxicity in human subcutaneous preadipocytes assessed as acquisition of adipocyte shape at 0.1 uM after 30 days using oil red O fluorescence staining by conventional fluorescence microscopy; assay type: cell-based; conditions: 720 h
Procedure, shortened: (§7)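 On day 30 of differentiation with drug present from day 0, cells were fixed in 10% formalin and stained with 0.21% oil red O. Staining was viewed by fluorescence and light microscopy. For quantification, dye was extracted with isopropanol and read at 495 nm, also adjusted for viable cell number. Five independent experiments.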

[13] = Toxicity in human subcutaneous preadipocytes assessed as decrease of PPARgamma expression at 0.1 uM after 18 days by RT-PCR analysis; assay type: cell-based; conditions: 432 h; procedure, shortened: as §3
[14] = Toxicity in human subcutaneous preadipocytes assessed as decrease of cell cultures at 0.1 uM after 30 days using oil red O fluorescence staining by conventional fluorescence microscopy; assay type: cell-based; conditions: 720 h; procedure, shortened: as §7
[15] = Toxicity in human subcutaneous preadipocytes assessed as decrease of mitochondrial DNA copy number per cell at 0.1 uM after 60 days by RT-PCR analysis; assay type: cell-based; parameters: scale not given: the % may be the effect or the level left; conditions: 1440 h; procedure, shortened: as §6
[16] = Toxicity in human subcutaneous preadipocytes assessed as decrease of C/EBPalpha expression at 3 uM after 18 days by RT-PCR analysis; assay type: cell-based; conditions: 432 h; procedure, shortened: as §3
[17] = Toxicity in human subcutaneous preadipocytes assessed as decrease of mitochondrial DNA abundance at 0.1 uM after 60 days by RT-PCR analysis; assay type: cell-based; conditions: 1440 h; procedure, shortened: as §6
[18] = Toxicity in human subcutaneous preadipocytes assessed as cell death at 0.1 uM after 30 days using […]; assay type: cell-based; conditions: 720 h; procedure, shortened: as §1
[19] = Toxicity in human subcutaneous preadipocytes assessed as decrease of adiponectin expression at 0.1 uM after 30 days by ELISA; assay type: cell-based; conditions: 720 h
Procedure, shortened: (§8)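 Adiponectin secreted into the medium over days 25 to 30 of drug exposure in differentiating preadipocytes was measured by sandwich ELISA of culture supernatant. Three independent experiments.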

[20] = Toxicity in human subcutaneous preadipocytes assessed as decrease of C/EBPalpha expression at 0.1 uM after 18 days by RT-PCR analysis; assay type: cell-based; conditions: 432 h; procedure, shortened: as §3
Homo sapiens [21] = assay: Inhibition of electron transport protein complex 2/3 in human subcutaneous preadipocytes at 0.1 uM after 30 to 60 days by photometric analysis; assay type: cell-based; procedure, shortened: as §2
[22] = Toxicity in human subcutaneous preadipocytes assessed as decrease of insulin-sensitizing adipokine expression at 0.1 uM after 30 days by RT-PCR analysis; assay type: cell-based; conditions: 720 h
Procedure, shortened: (§9)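 Adiponectin mRNA at day 30 was measured by qRT-PCR normalized to transferrin receptor or beta-actin, using pooled RNA and cDNA. Triplicates from three independent experiments.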

[23] = Toxicity in human subcutaneous preadipocytes assessed as cell death at 6 uM after 30 days using […]; assay type: cell-based; conditions: 720 h; procedure, shortened: as §1
[24] = Toxicity in human subcutaneous preadipocytes assessed as acquisition of adipocyte shape at 6 uM after 30 days using oil red O fluorescence staining by conventional fluorescence microscopy; assay type: cell-based; conditions: 720 h; procedure, shortened: as §7
[25] = Toxicity in human subcutaneous preadipocytes assessed as decrease of PPARgamma expression at 6 uM after 18 days by RT-PCR analysis; assay type: cell-based; parameters: scale not given: the % may be the effect or the level left; conditions: 432 h; procedure, shortened: as §3
[26] = Toxicity in human subcutaneous preadipocytes assessed as decrease of insulin-sensitizing adipokine expression at 6 uM after 30 days by RT-PCR analysis; assay type: cell-based; conditions: 720 h; procedure, shortened: as §9
Homo sapiens [27] = assay: Inhibition of electron transport protein complex 4 in human subcutaneous preadipocytes at 6 uM after 30 to 60 days by photometric analysis; assay type: cell-based; procedure, shortened: as §2
[28] = Toxicity in human subcutaneous preadipocytes assessed as triacylglyceride droplets at 6 uM after 30 days using oil red O fluorescence staining by conventional fluorescence microscopy; assay type: cell-based; conditions: 720 h; procedure, shortened: as §5
[29] = Toxicity in human subcutaneous preadipocytes assessed as effect on mitochondrial mass at 6 uM after 30 days using […] by flow cytometry analysis; assay type: cell-based; conditions: 720 h
Homo sapiens [30] = assay: Inhibition of electron transport protein complex 5 in human subcutaneous preadipocytes at 6 uM after 30 to 60 days by photometric analysis; assay type: cell-based; procedure, shortened: as §2
Homo sapiens [31] = assay: Inhibition of citrate synthase in human subcutaneous preadipocytes at 6 uM after 30 to 60 days by photometric analysis; assay type: cell-based; procedure, shortened: as §2
[32] = Toxicity in human subcutaneous preadipocytes assessed as decrease of cell cultures at 6 uM after 30 days using oil red O fluorescence staining by conventional fluorescence microscopy; assay type: cell-based; conditions: 720 h; procedure, shortened: as §7
[33] = Toxicity in human subcutaneous preadipocytes assessed as decrease of mitochondrial DNA abundance at 6 uM after 30 days by RT-PCR analysis; assay type: cell-based; conditions: 720 h; procedure, shortened: as §6
[34] = Toxicity in fully differentiated human subcutaneous preadipocytes assessed as cell death at 6 uM after 30 days using […]; conditions: 720 h; procedure, shortened: as §1
Homo sapiens [35] = assay: Inhibition of electron transport protein complex 2/3 in human subcutaneous preadipocytes at 6 uM after 30 to 60 days by photometric analysis; assay type: cell-based; procedure, shortened: as §2
[36] = Toxicity in human subcutaneous preadipocytes assessed as decrease of cell viability measured every 5 days at 6 uM after 30 days using […]; assay type: cell-based; conditions: 720 h; procedure, shortened: as §1
[37] = Toxicity in human subcutaneous preadipocytes assessed as decrease of adiponectin expression at 6 uM after 30 days by ELISA; assay type: cell-based; conditions: 720 h; procedure, shortened: as §8
[38] = Toxicity in human subcutaneous preadipocytes assessed as effect on mitochondrial membrane potential at 6 uM after 30 days using JC-1 red/green fluorescence dye by flow cytometry analysis; assay type: cell-based; conditions: 720 h; procedure, shortened: as §4
Homo sapiens [39] = assay: Inhibition of electron transport protein complex 1/3 in human subcutaneous preadipocytes at 6 uM after 30 to 60 days by photometric analysis; assay type: cell-based; procedure, shortened: as §2
[40] = Toxicity in human subcutaneous preadipocytes assessed as decrease of C/EBPalpha expression at 6 uM after 18 days by RT-PCR analysis; assay type: cell-based; parameters: scale not given: the % may be the effect or the level left; conditions: 432 h; procedure, shortened: as §3

## Nc1ccn([C@H]2CC[C@@H](CO)O2)c(=O)n1 [ZALCITABINE]
[1]
  Activity: Toxic
Homo sapiens [2]
  inhibition: inactive
[3]
  Activity: Non-toxic
Homo sapiens [4]
  inhibition: inactive
Homo sapiens [5]
  inhibition: inactive
[6]
  Activity: Toxic
[7]
  Activity: Non-toxic
[8]
  Activity: Non-toxic
[9]
  Activity: Toxic
Homo sapiens [10]
  inhibition: inactive
[11]
  Activity: Non-toxic
[12]
  Activity: Non-toxic
[13]
  Activity: Non-toxic
[14]
  Activity: Toxic
[15]
  Activity: 50%
[16]
  Activity: Non-toxic
[17]
  Activity: Toxic
[18]
  Activity: Toxic
[19]
  Activity: Non-toxic
[20]
  Activity: Non-toxic
Homo sapiens [21]
  inhibition: inactive
[22]
  Activity: Non-toxic

## Cc1cn([C@H]2C[C@H](N=[N+]=[N-])[C@@H](CO)O2)c(=O)[nH]c1=O [ZIDOVUDINE]
[23]
  Activity: Toxic
[24]
  Activity: Non-toxic
[25]
  Activity: 40%
[26]
  Activity: Non-toxic
Homo sapiens [27]
  inhibition: inactive
[28]
  Activity: Non-toxic
[29]
  Activity: Non-toxic
Homo sapiens [30]
  inhibition: inactive
Homo sapiens [31]
  inhibition: inactive
[32]
  Activity: Toxic
[33]
  Activity: Non-toxic
[34]
  Activity: Toxic
Homo sapiens [35]
  inhibition: inactive
[36]
  Activity: Toxic
[37]
  Activity: Non-toxic
[38]
  Activity: Non-toxic
Homo sapiens [39]
  inhibition: inactive
[40]
  Activity: 40%
